Data reported in ChEMBL document CHEMBL4765239, “Discovery of a Novel Highly Selective Histamine H4 Receptor Antagonist for the Treatment of Atopic Dermatitis” (J Med Chem, 2018).
Activity calls are given as the source filed them. The rule behind the calls is not given here.

Assays:
[1] = Cmax in ICR mouse at 10 mg/kg, po measured upto 24 hrs by LC-MS/MS analysis; format: ADME, organism-based; parameters: route oral, dose 10 mg/kg, time <=24; conditions: in vivo
In short: (§1)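 Female ICR mice, n=3 per group, given test compound orally. Blood sampled at 0.5, 1, 2, 4, 7 and 24 h post dose; plasma levels quantified by LC-MS/MS. Parameters from non-compartmental analysis.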

[2] = system: Mus musculus; assay: Anti-pruritus activity in ICR mouse with histamine-induced itching assessed as reduction of scratching bouts at 10 mg/kg, po administered 30 mins prior to histamine challenge and measured upto 20 mins; format: functional; parameters: scale not given: the % may be the effect or the level left; conditions: time 50 min
In short: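 Female ICR mice (n=8-10 per group), back skin clipped 24 h before. Oral dose in 20% hydroxypropyl-β-cyclodextrin given 30 min before intradermal pruritogen in saline: histamine 300 nmol, substance P 100 nmol or C48/80 100 µg. Scratching bouts counted from video for 20 min after injection. Mean ± S.E.M., Student's t-test.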

[3] = AUC (all) in ICR mouse at 2 mg/kg, po measured upto 24 hrs by LC-MS/MS analysis; format: ADME, organism-based; parameters: route oral, dose 2 mg/kg, time <=24; conditions: in vivo; in short: as §1
[4] = target: T1, Histamine H4 receptor (Mus musculus, UniProt Q91ZY2); assay: Displacement of [3H]-histamine from recombinant mouse histamine H4 receptor expressed in CHO-K1 cell membranes measured after 30 mins by microbeta scintillation counting method; parameters: species or system Cell membrane
T1 sequence (Q91ZY2 whole entry): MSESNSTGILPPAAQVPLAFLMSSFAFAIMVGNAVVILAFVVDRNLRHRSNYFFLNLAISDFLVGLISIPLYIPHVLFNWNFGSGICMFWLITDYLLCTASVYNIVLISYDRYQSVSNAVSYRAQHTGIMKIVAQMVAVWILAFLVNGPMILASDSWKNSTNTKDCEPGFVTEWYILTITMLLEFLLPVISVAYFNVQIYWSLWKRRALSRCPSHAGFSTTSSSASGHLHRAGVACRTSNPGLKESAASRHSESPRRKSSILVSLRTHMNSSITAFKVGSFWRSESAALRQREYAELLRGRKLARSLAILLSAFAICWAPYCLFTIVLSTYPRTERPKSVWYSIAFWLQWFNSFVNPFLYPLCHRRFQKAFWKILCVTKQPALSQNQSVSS
In short: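 Competitive binding on CHO-K1 membranes expressing human H3R ([3H]Nα-methylhistamine) or mouse H4R ([3H]histamine). Run in 50 mM Tris-HCl pH 7.4 for 30 min at 27 °C, then filtered onto 0.5% PEI-treated glass fiber and washed three times with ice-cold buffer. Bound radioactivity read by liquid scintillation counting.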

[5] = target: Histamine H1 receptor (Homo sapiens) (UniProt P35367); assay: Displacement of [3H]pyrilamine from recombinant human histamine H1 receptor after 60 mins by scintillation counting analysis
Chain of Histamine H1 receptor (Homo sapiens) (P35367 whole entry): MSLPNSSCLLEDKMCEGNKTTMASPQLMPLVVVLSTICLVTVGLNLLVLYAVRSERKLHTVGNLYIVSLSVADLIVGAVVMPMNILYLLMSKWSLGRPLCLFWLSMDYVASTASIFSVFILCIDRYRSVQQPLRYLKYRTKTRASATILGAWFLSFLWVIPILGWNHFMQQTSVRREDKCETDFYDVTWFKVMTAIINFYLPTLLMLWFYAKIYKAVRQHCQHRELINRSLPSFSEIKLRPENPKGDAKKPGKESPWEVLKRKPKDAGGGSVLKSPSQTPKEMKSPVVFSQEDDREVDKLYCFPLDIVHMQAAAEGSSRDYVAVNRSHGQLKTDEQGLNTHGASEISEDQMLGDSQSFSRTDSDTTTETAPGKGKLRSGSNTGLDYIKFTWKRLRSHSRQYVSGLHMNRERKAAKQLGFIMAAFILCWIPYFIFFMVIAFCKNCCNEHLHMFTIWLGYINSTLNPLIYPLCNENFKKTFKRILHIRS

[6] = Tmax in ICR mouse at 2 mg/kg, po measured upto 24 hrs by LC-MS/MS analysis; format: ADME, organism-based; conditions: in vivo; in short: as §1
[7] = Tmax in ICR mouse at 10 mg/kg, po measured upto 24 hrs by LC-MS/MS analysis; format: ADME, organism-based; conditions: in vivo; in short: as §1
[8] = system: Mus musculus; assay: Antiinflammatory activity in oxazolone-induced Balb/c mouse model of atopic dermatitis assessed as reduction of hyperplasia at 50 mg/kg, po BID administered 30 mins prior to oxazolone challenge for 3 weeks by hematoxylin and eosin staining based histopathological analysis; format: functional, organism-based
[9] = AUC (all) in ICR mouse at 10 mg/kg, po measured upto 24 hrs by LC-MS/MS analysis; format: ADME, organism-based; parameters: route oral, dose 10 mg/kg, time <=24; conditions: in vivo; in short: as §1
[10] = system: Mus musculus; assay: Antiinflammatory activity in oxazolone-induced Balb/c mouse model of atopic dermatitis assessed as reduction of epidermal thicken in skin lesions at 50 mg/kg, po BID administered 30 mins prior to oxazolone challenge for 3 weeks by hematoxylin and eosin staining based histopathological analysis; format: functional, organism-based
In short: (§2)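 Female BALB/c mice (n=8), abdomen shaved. Sensitized on day 0 with topical 1% oxazolone (50 µL) in acetone/corn oil 4:1. From day 7, right ear challenged with 0.2% oxazolone (25 µL) 3 times weekly; left ear got vehicle. Oral dosing twice daily, 30 min before challenge, for 3 weeks. Scratching counted for 1 h after challenge on day 25. Ear thickness measured; ear fixed in 4% paraformaldehyde, 3 µm paraffin sections stained with H&E for epidermal thickness. Mean ± S.E.M., t-test.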

[11] = target: Histamine H2 receptor (Homo sapiens) (UniProt P25021); assay: Displacement of [125I]-aminopotentidine from recombinant human histamine H2 receptor after 120 mins by radiometric scintillation counting analysis
Chain of Histamine H2 receptor (Homo sapiens) (P25021 whole entry): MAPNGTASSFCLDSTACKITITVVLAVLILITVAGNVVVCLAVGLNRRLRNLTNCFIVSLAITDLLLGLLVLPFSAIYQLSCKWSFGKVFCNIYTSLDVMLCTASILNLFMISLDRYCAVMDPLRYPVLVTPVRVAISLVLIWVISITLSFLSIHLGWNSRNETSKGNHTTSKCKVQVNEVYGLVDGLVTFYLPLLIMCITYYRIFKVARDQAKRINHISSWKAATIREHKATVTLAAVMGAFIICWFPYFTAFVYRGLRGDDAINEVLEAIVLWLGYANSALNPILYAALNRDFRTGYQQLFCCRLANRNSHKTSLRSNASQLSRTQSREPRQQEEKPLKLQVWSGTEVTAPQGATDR

[12] = system: Mus musculus; assay: Antiinflammatory activity in oxazolone-induced Balb/c mouse model of atopic dermatitis assessed as reduction of ear thickness at 50 mg/kg, po BID administered 30 mins prior to oxazolone challenge for 3 weeks and measured on day 27; format: functional, organism-based; in short: as §2
[13] = target: Histamine H3 receptor (Homo sapiens, UniProt Q9Y5N1); assay: Displacement of [3H]-N-alpha-methylhistamine from recombinant human histamine H3 receptor after 60 mins by radiometric scintillation counting analysis
Chain of Histamine H3 receptor (Q9Y5N1 whole entry): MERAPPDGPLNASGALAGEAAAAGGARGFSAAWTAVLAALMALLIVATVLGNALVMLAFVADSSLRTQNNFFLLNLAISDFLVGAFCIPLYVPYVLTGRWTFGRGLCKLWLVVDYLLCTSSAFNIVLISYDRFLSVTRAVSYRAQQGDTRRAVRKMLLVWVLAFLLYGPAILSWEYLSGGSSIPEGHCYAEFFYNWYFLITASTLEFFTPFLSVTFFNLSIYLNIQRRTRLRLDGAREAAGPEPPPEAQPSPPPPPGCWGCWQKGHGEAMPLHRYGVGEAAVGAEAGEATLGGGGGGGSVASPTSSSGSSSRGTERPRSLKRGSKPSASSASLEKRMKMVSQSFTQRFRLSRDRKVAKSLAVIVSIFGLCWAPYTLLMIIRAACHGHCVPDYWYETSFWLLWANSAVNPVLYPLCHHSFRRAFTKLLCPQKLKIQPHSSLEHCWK

[14] = system: Mus musculus; assay: Anti-pruritus activity in ICR mouse with histamine-induced itching assessed as reduction of scratching bouts administered orally 30 mins prior to histamine challenge and measured upto 20 mins; format: functional, organism-based; conditions: dose 2-50 mg/kg, time 50.0 min

**Q.** With CNC1CN(c2nc3ncc(Br)cc3n3nnnc23)C1 as the compound, how does the Cmax [1] read?
**A.** 1820 ng/mL

**Q.** What about the Activity [2] of the same compound?
**A.** <=50%

**Q.** And the AUC at 24 h [3]?
**A.** 251 ng·h/mL

**Q.** What about the IC50 [4] of the same compound?
**A.** 290 nM

**Q.** And the Activity [5]?
**A.** inactive

**Q.** What about the Tmax [6] of the same compound?
**A.** 30 min

**Q.** And the Tmax [7]?
**A.** 30 min

**Q.** And the Activity [8]?
**A.** Active

**Q.** And the AUC at 24 h [9]?
**A.** 5400 ng·h/mL

**Q.** And the Activity [10]?
**A.** Active

**Q.** And the Activity [11]?
**A.** inactive

**Q.** What about the Activity [12] of the same compound?
**A.** Active

**Q.** What about the Activity [13] of the same compound?
**A.** inactive

**Q.** And the Activity [14]?
**A.** Dose-dependent effect
